In ChEMBL document CHEMBL4382192, “Discovery of a potent dual ALK and EGFR T790M inhibitor” (Eur J Med Chem, 2017):

Legend:
[1] = Metabolic stability in mouse liver microsomes assessed as parent compound remaining at 1 uM after 30 mins in presence of NADPH by LC/MS/MS analysis; assay type: ADME, Microsome; settings: read-out: Stability
Method in brief: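 Compound at 1 μM final with 0.5 mg/mL microsomal protein in 100 mM phosphate buffer pH 7.4 at 37 °C, started by adding an NADPH-regenerating system. Reactions were quenched with cold acetonitrile at 0 and 30 min and spun down. Supernatant was analysed by LC-MS/MS. The 0-min sample, quenched before NADPH addition, was set as 100%, and percent parent remaining came from peak areas.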

[2] = AUClast in mouse at 2 mg/kg, iv; assay type: ADME, organism-based; set-up: dose 2 mg/kg, route intravenous, time 0 - last; settings: in vivo
[3] = Oral bioavailability in mouse at 10 mg/kg; assay type: ADME, organism-based; settings: in vivo
[4] = target: Tyrosine-protein kinase Blk (Homo sapiens, UniProt P51451); assay: Binding affinity to wild-type human partial length BLK (G211 to L503 residues) expressed in bacterial expression system assessed as residual binding level at 1 uM by Kinomescan method relative to control
[5] = target: Dual specificity tyrosine-phosphorylation-regulated kinase 1B (Homo sapiens) (UniProt Q9Y463); assay: Binding affinity to wild-type human full length DYRK1B (M1 to S629 residues) expressed in bacterial expression system assessed as residual binding level at 1 uM by Kinomescan method relative to control
[6] = target: Ephrin type-B receptor 2 (Homo sapiens) (UniProt P29323); assay: Binding affinity to wild-type human partial length EPHB2 (I597 to L902 residues) expressed in bacterial expression system assessed as residual binding level at 1 uM by Kinomescan method relative to control
[7] = target: Receptor tyrosine-protein kinase erbB-4 (Homo sapiens, UniProt Q15303); assay: Binding affinity to wild-type human partial length ERBB4 (L690 to K994 residues) expressed in bacterial expression system assessed as residual binding level at 1 uM by Kinomescan method relative to control
[8] = target: Fibroblast growth factor receptor 2 (Homo sapiens) (UniProt P21802); assay: Binding affinity to wild-type human partial length FGFR2 (D457 to E769 residues) expressed in bacterial expression system assessed as residual binding level at 1 uM by Kinomescan method relative to control
[9] = target: Tyrosine-protein kinase FRK (Homo sapiens) (UniProt P42685); assay: Binding affinity to wild-type human partial length FRK (A215 to F503 residues) expressed in bacterial expression system assessed as residual binding level at 1 uM by Kinomescan method relative to control
[10] = target: Homeodomain-interacting protein kinase 1 (Homo sapiens) (UniProt Q86Z02); assay: Binding affinity to wild-type human partial length HIPK1 (M146 to I555 residues) expressed in mammalian expression system assessed as residual binding level at 1 uM by Kinomescan method relative to control
[11] = target: Interleukin-1 receptor-associated kinase 3 (Homo sapiens) (UniProt Q9Y616); assay: Binding affinity to wild-type human partial length IRAK3 (V147 to E596 residues) expressed in bacterial expression system assessed as residual binding level at 1 uM by Kinomescan method relative to control
[12] = target: Tyrosine-protein kinase Lyn (Homo sapiens) (UniProt P07948); assay: Binding affinity to wild-type human partial length LYN (C219 to Q511 residues) expressed in bacterial expression system assessed as residual binding level at 1 uM by Kinomescan method relative to control
[13] = target: Mitogen-activated protein kinase kinase kinase kinase 4 (Homo sapiens) (UniProt O95819); assay: Binding affinity to wild-type human partial length MAP4K4 (M1 to R310 residues) expressed in bacterial expression system assessed as residual binding level at 1 uM by Kinomescan method relative to control
[14] = target: Serine/threonine-protein kinase mTOR (Homo sapiens) (UniProt P42345); assay: Binding affinity to wild-type human partial length MTOR (L1382 to W2549 residues) expressed in mammalian expression system assessed as residual binding level at 1 uM by Kinomescan method relative to control
[15] = target: Myosin-IIIb (Homo sapiens) (UniProt Q8WXR4); assay: Binding affinity to wild-type human partial length MYO3B (M1 to D357 residues) expressed in bacterial expression system assessed as residual binding level at 1 uM by Kinomescan method relative to control
[16] = target: Serine/threonine-protein kinase Nek4 (Homo sapiens) (UniProt P51957); assay: Binding affinity to wild-type human full length NEK4 (M1 to F841 residues) expressed in mammalian expression system assessed as residual binding level at 1 uM by Kinomescan method relative to control
Method in brief: (§1)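 Single-point kinome-wide KINOMEscan binding panel, test compound at 1 μM, run by the provider's standard protocol.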

[17] = target: Phosphatidylinositol 4,5-bisphosphate 3-kinase catalytic subunit alpha isoform (Homo sapiens) (UniProt P42336); assay: Binding affinity to wild-type human partial length PIK3CA (R108 to N1068 residues) expressed in mammalian expression system assessed as residual binding level at 1 uM by Kinomescan method relative to control
[18] = target: Proto-oncogene tyrosine-protein kinase receptor Ret (Homo sapiens) (UniProt P07949); assay: Binding affinity to wild-type human partial length RET (E713 to D1014 residues) expressed in bacterial expression system assessed as residual binding level at 1 uM by Kinomescan method relative to control
[19] = target: Ribosomal protein S6 kinase alpha-5 (Homo sapiens) (UniProt O75582); assay: Binding affinity to wild-type human partial length C-terminal RPS6KA5 kinase domain 2 (V390 to T718 residues) expressed in bacterial expression system assessed as residual binding level at 1 uM by Kinomescan method relative to control
[20] = target: SRSF protein kinase 1 (Homo sapiens) (UniProt Q96SB4); assay: Binding affinity to wild-type human full length SRPK1 (M1 to S655 residues) expressed in bacterial expression system assessed as residual binding level at 1 uM by Kinomescan method relative to control; method in brief: as §1
[21] = target: Tyrosine-protein kinase SYK (Homo sapiens) (UniProt P43405); assay: Binding affinity to wild-type human partial length SYK (D354 to N635 residues) expressed in bacterial expression system assessed as residual binding level at 1 uM by Kinomescan method relative to control
[22] = target: Mitogen-activated protein kinase kinase kinase 7 (Homo sapiens) (UniProt O43318); assay: Binding affinity to wild-type human partial length TAK1 (M1 to Q303 residues) expressed in mammalian expression system assessed as residual binding level at 1 uM by Kinomescan method relative to control
[23] = target: Serine/threonine-protein kinase TAO1 (Homo sapiens) (UniProt Q7L7X3); assay: Binding affinity to wild-type human partial length TAOK1 (M1 to A320 residues) expressed in mammalian expression system assessed as residual binding level at 1 uM by Kinomescan method relative to control
[24] = target: Vascular endothelial growth factor receptor 2 (Homo sapiens) (UniProt P35968); assay: Binding affinity to wild-type human partial length VEGFR2 (R787 to P1253 residues) expressed in mammalian expression system assessed as residual binding level at 1 uM by Kinomescan method relative to control

SRSF protein kinase 1 (Homo sapiens), sequence (Q96SB4 whole entry, the tested form may be a part): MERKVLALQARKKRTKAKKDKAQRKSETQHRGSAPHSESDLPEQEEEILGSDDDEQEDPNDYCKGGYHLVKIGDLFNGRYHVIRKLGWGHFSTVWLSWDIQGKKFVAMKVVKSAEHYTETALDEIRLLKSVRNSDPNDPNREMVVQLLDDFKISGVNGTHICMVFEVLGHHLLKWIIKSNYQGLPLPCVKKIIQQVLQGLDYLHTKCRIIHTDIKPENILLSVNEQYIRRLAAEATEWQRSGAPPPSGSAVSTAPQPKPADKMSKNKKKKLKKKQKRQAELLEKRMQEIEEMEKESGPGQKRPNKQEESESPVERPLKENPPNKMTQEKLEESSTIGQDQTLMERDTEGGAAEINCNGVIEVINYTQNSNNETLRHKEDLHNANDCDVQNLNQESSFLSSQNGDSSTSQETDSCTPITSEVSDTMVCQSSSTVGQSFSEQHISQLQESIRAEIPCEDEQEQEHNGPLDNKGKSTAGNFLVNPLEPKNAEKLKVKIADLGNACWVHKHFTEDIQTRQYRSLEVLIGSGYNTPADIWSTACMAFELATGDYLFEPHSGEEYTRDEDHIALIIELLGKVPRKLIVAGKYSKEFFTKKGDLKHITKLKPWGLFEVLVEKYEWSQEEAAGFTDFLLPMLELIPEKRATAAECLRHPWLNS
Mitogen-activated protein kinase kinase kinase 7 (Homo sapiens), sequence (O43318 whole entry, the tested form may be a part): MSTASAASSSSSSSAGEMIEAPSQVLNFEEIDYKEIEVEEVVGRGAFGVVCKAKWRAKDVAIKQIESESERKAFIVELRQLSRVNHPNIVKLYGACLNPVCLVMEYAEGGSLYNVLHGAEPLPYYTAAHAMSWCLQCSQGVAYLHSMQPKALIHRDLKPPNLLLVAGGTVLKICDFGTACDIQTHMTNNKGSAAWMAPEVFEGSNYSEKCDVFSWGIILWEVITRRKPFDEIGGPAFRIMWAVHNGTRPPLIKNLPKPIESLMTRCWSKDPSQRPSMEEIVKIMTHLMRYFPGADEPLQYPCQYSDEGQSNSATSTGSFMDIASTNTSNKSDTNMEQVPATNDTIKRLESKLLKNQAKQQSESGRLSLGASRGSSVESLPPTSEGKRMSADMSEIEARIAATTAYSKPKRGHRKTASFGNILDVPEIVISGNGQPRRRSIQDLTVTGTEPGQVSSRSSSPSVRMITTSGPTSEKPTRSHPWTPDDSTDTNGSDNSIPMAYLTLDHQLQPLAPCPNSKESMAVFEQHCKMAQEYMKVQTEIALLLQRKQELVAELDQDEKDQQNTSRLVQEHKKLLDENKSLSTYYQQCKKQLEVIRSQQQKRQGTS
Myosin-IIIb (Homo sapiens), sequence (Q8WXR4 whole entry, the tested form may be a part): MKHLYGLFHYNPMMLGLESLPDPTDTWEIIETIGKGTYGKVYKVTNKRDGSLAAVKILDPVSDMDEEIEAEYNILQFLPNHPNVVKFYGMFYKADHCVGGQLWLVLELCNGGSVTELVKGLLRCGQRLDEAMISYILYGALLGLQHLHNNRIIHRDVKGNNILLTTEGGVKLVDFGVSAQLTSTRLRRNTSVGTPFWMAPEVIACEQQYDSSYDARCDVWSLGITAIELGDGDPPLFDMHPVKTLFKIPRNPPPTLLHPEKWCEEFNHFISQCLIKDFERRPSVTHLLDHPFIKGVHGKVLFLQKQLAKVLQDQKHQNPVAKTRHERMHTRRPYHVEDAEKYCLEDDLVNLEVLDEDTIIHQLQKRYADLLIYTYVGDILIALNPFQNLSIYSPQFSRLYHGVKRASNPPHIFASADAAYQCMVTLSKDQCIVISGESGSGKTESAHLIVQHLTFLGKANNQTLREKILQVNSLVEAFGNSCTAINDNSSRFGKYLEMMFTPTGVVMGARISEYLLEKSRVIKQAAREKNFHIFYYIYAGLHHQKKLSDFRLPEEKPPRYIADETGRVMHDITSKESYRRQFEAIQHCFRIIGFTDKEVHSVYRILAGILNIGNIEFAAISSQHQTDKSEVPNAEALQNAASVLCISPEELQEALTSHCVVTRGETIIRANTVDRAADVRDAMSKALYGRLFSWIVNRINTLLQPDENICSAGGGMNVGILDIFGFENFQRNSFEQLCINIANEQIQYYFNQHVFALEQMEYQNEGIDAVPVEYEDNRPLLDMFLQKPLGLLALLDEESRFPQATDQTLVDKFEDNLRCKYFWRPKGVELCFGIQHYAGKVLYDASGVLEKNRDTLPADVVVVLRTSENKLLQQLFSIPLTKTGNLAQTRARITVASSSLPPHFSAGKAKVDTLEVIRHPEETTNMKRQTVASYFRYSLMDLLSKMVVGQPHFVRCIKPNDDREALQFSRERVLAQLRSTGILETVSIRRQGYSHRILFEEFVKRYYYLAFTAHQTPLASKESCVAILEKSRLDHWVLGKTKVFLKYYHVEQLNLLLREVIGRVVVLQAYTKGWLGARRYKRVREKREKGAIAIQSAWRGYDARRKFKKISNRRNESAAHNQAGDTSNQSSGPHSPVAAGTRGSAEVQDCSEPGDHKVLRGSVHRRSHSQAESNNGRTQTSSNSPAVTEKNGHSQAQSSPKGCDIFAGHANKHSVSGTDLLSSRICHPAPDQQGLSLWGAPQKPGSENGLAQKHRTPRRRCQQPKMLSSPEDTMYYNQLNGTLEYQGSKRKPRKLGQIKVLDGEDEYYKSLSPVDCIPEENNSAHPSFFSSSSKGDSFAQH
Serine/threonine-protein kinase TAO1 (Homo sapiens), sequence (Q7L7X3 whole entry, the tested form may be a part): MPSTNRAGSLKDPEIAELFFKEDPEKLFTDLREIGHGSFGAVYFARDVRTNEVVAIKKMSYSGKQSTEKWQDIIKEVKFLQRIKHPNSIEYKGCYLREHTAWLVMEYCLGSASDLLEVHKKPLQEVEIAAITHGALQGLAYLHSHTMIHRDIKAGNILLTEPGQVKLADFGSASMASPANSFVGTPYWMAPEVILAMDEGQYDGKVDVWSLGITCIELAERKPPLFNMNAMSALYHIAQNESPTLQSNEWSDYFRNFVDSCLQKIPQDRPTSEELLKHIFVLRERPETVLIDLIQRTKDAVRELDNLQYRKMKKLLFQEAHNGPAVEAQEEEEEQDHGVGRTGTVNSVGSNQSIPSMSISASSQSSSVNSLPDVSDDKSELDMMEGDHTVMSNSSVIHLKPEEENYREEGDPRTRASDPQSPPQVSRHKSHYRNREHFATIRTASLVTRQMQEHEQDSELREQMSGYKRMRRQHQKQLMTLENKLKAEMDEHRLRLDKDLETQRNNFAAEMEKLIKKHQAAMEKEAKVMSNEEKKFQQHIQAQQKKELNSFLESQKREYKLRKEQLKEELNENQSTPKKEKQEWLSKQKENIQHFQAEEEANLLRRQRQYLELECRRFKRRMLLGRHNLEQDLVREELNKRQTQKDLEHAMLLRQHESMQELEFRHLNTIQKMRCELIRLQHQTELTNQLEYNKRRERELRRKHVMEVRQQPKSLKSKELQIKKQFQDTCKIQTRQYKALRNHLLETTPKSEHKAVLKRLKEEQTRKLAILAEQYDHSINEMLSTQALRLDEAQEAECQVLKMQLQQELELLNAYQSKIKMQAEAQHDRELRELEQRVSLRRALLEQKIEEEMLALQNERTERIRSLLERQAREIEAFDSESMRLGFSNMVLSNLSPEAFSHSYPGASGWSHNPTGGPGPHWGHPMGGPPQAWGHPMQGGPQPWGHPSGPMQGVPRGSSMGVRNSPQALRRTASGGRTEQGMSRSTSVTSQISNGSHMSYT
Mitogen-activated protein kinase kinase kinase kinase 4 (Homo sapiens), sequence (O95819 2-1239 limits assumed): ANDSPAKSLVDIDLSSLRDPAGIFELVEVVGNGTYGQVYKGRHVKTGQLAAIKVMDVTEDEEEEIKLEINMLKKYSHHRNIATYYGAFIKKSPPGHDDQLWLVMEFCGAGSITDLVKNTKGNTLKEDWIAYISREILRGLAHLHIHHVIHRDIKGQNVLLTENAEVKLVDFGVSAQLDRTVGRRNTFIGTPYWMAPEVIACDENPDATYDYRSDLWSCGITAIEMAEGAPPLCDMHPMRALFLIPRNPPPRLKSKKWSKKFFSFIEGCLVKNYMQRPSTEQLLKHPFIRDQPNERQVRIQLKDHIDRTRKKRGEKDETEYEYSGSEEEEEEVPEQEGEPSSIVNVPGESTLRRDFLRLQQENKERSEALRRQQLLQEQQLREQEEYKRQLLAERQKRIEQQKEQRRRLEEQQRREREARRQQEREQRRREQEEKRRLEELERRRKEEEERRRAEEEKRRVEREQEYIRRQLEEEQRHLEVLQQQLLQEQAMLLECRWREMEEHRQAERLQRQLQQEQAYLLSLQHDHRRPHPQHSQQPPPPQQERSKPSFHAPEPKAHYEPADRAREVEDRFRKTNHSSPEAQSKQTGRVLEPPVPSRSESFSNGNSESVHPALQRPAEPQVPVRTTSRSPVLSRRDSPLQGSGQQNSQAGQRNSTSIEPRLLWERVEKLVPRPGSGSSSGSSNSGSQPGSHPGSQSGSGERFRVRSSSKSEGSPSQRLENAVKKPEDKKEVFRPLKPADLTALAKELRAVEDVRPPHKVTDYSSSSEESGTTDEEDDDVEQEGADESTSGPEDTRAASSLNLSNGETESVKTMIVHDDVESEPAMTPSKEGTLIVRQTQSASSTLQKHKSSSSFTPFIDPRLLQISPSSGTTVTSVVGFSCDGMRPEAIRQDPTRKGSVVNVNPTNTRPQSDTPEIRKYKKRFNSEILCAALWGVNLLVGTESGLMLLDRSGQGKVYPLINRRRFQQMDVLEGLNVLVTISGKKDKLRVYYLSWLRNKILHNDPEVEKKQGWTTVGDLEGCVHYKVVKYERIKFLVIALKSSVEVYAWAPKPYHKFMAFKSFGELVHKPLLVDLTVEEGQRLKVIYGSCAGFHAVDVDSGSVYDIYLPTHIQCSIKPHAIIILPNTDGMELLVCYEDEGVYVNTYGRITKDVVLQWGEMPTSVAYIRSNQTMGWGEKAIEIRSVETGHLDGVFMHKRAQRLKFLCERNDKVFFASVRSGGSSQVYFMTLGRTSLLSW

**Q.** For `C=CC(=O)Nc1cc(Nc2ncc(Cl)c(Nc3ccccc3S(=O)(=O)C(C)C)n2)c(OC)cc1N(C)CCN(C)C`, which remaining at 0.5 h, 1 µM [1] is on record?
**A.** 12%

**Q.** And the AUC(0-t) [2]?
**A.** 1290 ng·h/mL

**Q.** And the bioavailability [3]?
**A.** 24%

**Q.** What about the Activity [4] of the same compound?
**A.** 0.05%

**Q.** What about the Activity [5] of the same compound?
**A.** 48%

**Q.** What about the Activity [6] of the same compound?
**A.** 61%

**Q.** And the Activity [7]?
**A.** 0%

**Q.** And the Activity [8]?
**A.** 15%

**Q.** What about the Activity [9] of the same compound?
**A.** 5.9%

**Q.** And the Activity [10]?
**A.** 57%

**Q.** And the Activity [11]?
**A.** 37%

**Q.** And the Activity [12]?
**A.** 57%

**Q.** What about the Activity [13] of the same compound?
**A.** 87%

**Q.** What about the Activity [14] of the same compound?
**A.** 100%

**Q.** What about the Activity [15] of the same compound?
**A.** 1.8%

**Q.** What about the Activity [16] of the same compound?
**A.** 100%

**Q.** And the Activity [17]?
**A.** 85%

**Q.** And the Activity [18]?
**A.** 13%

**Q.** What about the Activity [19] of the same compound?
**A.** 64%

**Q.** And the Activity [20]?
**A.** 28%

**Q.** What about the Activity [21] of the same compound?
**A.** 42%

**Q.** And the Activity [22]?
**A.** 35%

**Q.** What about the Activity [23] of the same compound?
**A.** 0.45%

**Q.** What about the Activity [24] of the same compound?
**A.** 42%
